In series [1] the test system is Plasmodium falciparum. Briefly: Antimalarial activity against Plasmodium falciparum 3D7 assessed as reduction in parasite growth measured after 72 hrs by Monash assay based fluorescence analysis. The format is functional, organism-based. Particulars: 3D7, 72 h. The gist of the method: (§1)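 Asynchronous P. falciparum cultures were grown continuously in complete RPMI with 25 mM HEPES, 0.5% Albumax II, 0.37 mM hypoxanthine and 2.0 g/l bicarbonate. They were exposed to serially diluted compound for 72 h. Controls were DMSO (0.01%) and a reference positive control. Fluorescence was read after 2 h in the dark at room temperature. IC50 is mean SEM from technical duplicate or triplicate, at least three biological replicates.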

For series [2], the system named is Plasmodium falciparum. Briefly: Antimalarial activity against artemisinin-resistant Plasmodium falciparum Cam3.II^C580Y expressing K13 mutant assessed as reduction in parasite growth measured after 72 hrs by Monash assay based fluorescence analysis. Type of series: functional, organism-based. In outline: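 Asynchronous culture, 72 h compound exposure. Compounds prepared at […] (twice the top concentration) in complete RPMI (25 mM HEPES, 0.5% Albumax II, 0.37 mM hypoxanthine, sodium bicarbonate), then serially diluted. Fluorescence read after 2 h room-temperature dark incubation. Negative control 0.01% DMSO. IC50 as mean SEM, n ≥ 3 biological replicates, each in technical duplicate or triplicate.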

For series [3], the system named is Plasmodium falciparum. Briefly: Antimalarial activity against artemisinin-sensitive Plasmodium falciparum Cam3.II^rev expressing wild type K13 assessed as reduction in parasite growth measured after 72 hrs by Monash assay based fluorescence analysis. Type of series: functional, organism-based. The gist of the method:
as §1

Series [4] in a line: Selectivity index, ratio of IC50 for cytotoxicity against human HEK293 cells to antiplasmodial activity against Plasmodium falciparum 3D7. Type of series: toxicity, cell-based. Particulars: read-out: Ratio IC50.
The nature of series [5]: Kinetic solubility of the compound at pH 2 measured after 30 mins by nephelometry. The format is physicochemical. The note with it: buffer, read-out: Kinetic_solubility. The gist of the method:
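Compound in DMSO was spiked into 0.01 M HCl (pH ~2.0) at a final DMSO of 1%. After 30 min, nephelometry gave a solubility range.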

The nature of series [6]: Metabolic stability in mouse liver microsomes assessed as half-life at 1 uM measured for 60 mins in presence of NADPH regenerating system by LC-MS analysis. Type of series: ADME, Microsome. In outline:
(§2)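 Compound was incubated at 37 °C with liver microsomes at 0.4 mg/mL protein. The reaction was started with an NADPH-regenerating system and quenched at time points over 60 min with acetonitrile containing diazepam as internal standard. No-NADPH controls were quenched at 2, 30 and 60 min.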

The nature of series [7]: Metabolic stability in human liver microsomes assessed as half-life at 1 uM measured for 60 mins in presence of NADPH regenerating system by LC-MS analysis. The format is ADME, Microsome. The gist of the method:
as §2

The nature of series [8]: Metabolic stability in mouse liver microsomes assessed as intrinsic clearance at 1 uM measured per mg protein for 60 mins in presence of NADPH regenerating system by LC-MS analysis. Type of series: ADME, Microsome. The note with it: read-out: CLH. In outline:
as §2

A short description of series [9]: Metabolic stability in human liver microsomes assessed as intrinsic clearance at 1 uM measured per mg protein after 60 mins in presence of NADPH regenerating system by LC-MS analysis. The format is ADME, Microsome. The note with it: read-out: CLH. In outline: as §2
The nature of series [10]: Kinetic solubility of the compound at pH 6.5 measured after 30 mins by nephelometry. The note with it: buffer, read-out: Kinetic_solubility.
The subject of a further series is HEK293. Briefly: Cytotoxicity against human HEK293 cells assessed as reduction in cell viability at 50 uM measured after 24 hrs by MTT assay. The note with it: hek293, 24 h.
Series [11] concerns Plasmodium falciparum 3D7. Briefly: Binding affinity to Plasmodium falciparum 3D7 AMA1 (104 to 438 residues) expressed in Escherichia coli BL21(DE3) by surface plasmon resonance assay.
In series [12] the test system is Plasmodium falciparum. Description: Antimalarial activity against synchronous ring stage of Plasmodium falciparum 3D7 assessed as parasite growth inhibition incubated for 72 hrs by Griffith assay based fluorescence analysis. The format is functional, organism-based. Particulars: 3D7, 72 h. In outline: (§3)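 22-point dose-response, 3 per log, final 40 µM top, 0.4% DMSO. 72 h at 37 °C under 90% N2/5% CO2/5% O2. DAPI stain, confocal imaging. IC50 from 4-parameter fit normalised to in-plate puromycin and DMSO controls.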

Series [13] has as its system Plasmodium falciparum. Description: Antimalarial activity against synchronous ring stage of Plasmodium falciparum Dd2 assessed as parasite growth inhibition incubated for 72 hrs by Griffith assay based fluorescence analysis. Particulars: Dd2, 72 h. Type of series: functional, organism-based. In outline: as §3
The nature of series [14]: Selectivity index, ratio of IC50 for antimalarial activity against Plasmodium falciparum Dd2 to IC50 of antimalarial activity against Plasmodium falciparum 3D7. Type of series: functional.

In brackets after ≈: the same amount, converted by molar mass. Activity calls are given as the source filed them. The rule behind the calls is not given here.

Results on 30 molecules are retold here after ChEMBL document CHEMBL4837227, “Discovery and development of 2-aminobenzimidazoles as potent antimalarials” (Eur J Med Chem, 2021).

Consider `Nc1nc2ccccc2n1-c1ncccc1O`, for which the IC50 in the series with Plasmodium falciparum [1] was over 500 nM.

Take `Cc1cc(C)c(O)c(-n2c(N)nc3ccccc32)c1`: the IC50 in the series with Plasmodium falciparum [1] is 23 nM; in the series on Plasmodium falciparum [2] it was 139 nM; in the series on Plasmodium falciparum [3], 133 nM. Also, the selectivity ratio in series [4] is over 1000. Besides, the solubility kinetic at 0.5 h is over 100 µg/mL in series [5] and 12.5 µg/mL (≈ 49.3 µM) in series [10]. The half-life at 1 µM was 0.0667 h in [6] and 2.88 h in series [7]. The microsomal CLint at 1 µM in series [8] is 476 µL/min/mg; in series [9], 10 µL/min/mg. For the same molecule, the Activity result in the series on HEK293 is listed as “Non-Toxic”.

For the molecule `Oc1ccccc1-n1c(NCC2CCCCC2)nc2ccccc21`, the IC50 with Plasmodium falciparum [1] was 224 nM.

`CC(C)CNc1nc2ccccc2n1-c1ccccc1O`: the IC50 in the series on Plasmodium falciparum [1] is 356 nM.

Consider `CCCCNc1nc2ccccc2n1-c1ccccc1O`, for which, in the series with Plasmodium falciparum [1], the IC50 is 278 nM.

With `Nc1nc2ccccc2n1-c1cnccc1O`, the IC50 in the series on Plasmodium falciparum [1] is over 500 nM.

Regarding `CCCNc1nc2ccccc2n1-c1ccccc1O`, in the series on Plasmodium falciparum [1], the half-maximal inhibitory concentration (IC50) is over 500 nM.

On to `COc1ccc(-n2c(N)nc3ccccc32)cc1`, for which the half-maximal inhibitory concentration (IC50) with Plasmodium falciparum [1] was over 500 nM. Further, the result in [11] was inactive.

For the molecule `COc1cccc(-n2c(N)nc3ccccc32)c1`, in the series with Plasmodium falciparum [1], the IC50 is over 500 nM. The result in [11] was inactive.

In the case of `N#Cc1ccc(-n2c(N)nc3ccccc32)cc1`, in the series on Plasmodium falciparum [1], the half-maximal inhibitory concentration (IC50) was over 500 nM. The outcome in series [11] was inactive.

Regarding `Nc1nc2ccccc2n1-c1ccncc1O`, in the series on Plasmodium falciparum [1], the IC50 is over 500 nM.

As for `Nc1nc2ccccc2n1-c1cc(Cl)ccc1O`, the IC50 in the series on Plasmodium falciparum [1] stood at 162 nM.

For `Cc1cccc(-n2c(N)nc3ccccc32)c1O`, in the series with Plasmodium falciparum [1], the concentration for half-maximal inhibition (IC50) was determined as 61 nM.

In the case of `Nc1nc2cccnc2n1-c1ccccc1O`, in the series on Plasmodium falciparum [1], the IC50 was over 500 nM.

For `Cc1cc(O)c(-n2c(N)nc3ccccc32)cc1C`, the IC50 in the series on Plasmodium falciparum [1] was determined as 6.4 nM; in the series with Plasmodium falciparum [2] it was 63 nM; in the series with Plasmodium falciparum [3], 47 nM. In addition, in series [4], the selectivity ratio was over 1000. Moreover, the figures for the solubility kinetic at 0.5 h in series [5] and in series [10] were over 100 µg/mL and 12.5 µg/mL (≈ 49.3 µM), respectively. In addition, the half-life at 1 µM in series [6] was 0.383 h; in series [7], 2.15 h. Also, the microsomal CLint at 1 µM in series [8] came to 76 µL/min/mg; in series [9] it was 13 µL/min/mg. Also, the Activity entry in the series on HEK293 is on record as “Non-Toxic”.

On to `COc1ccc(O)c(-n2c(N)nc3ccccc32)c1`, for which the 50% inhibitory concentration (IC50) with Plasmodium falciparum [1] was over 500 nM.

In the case of `Nc1nc2ccccc2n1-c1cccnc1O`, in the series on Plasmodium falciparum [1], the IC50 was over 500 nM.

Take `Nc1nccnc1-c1ccccc1O`: the concentration for half-maximal inhibition (IC50) in the series with Plasmodium falciparum [1] is over 500 nM.

With `COc1ccccc1-n1c(N)nc2ccccc21`, in the series with Plasmodium falciparum [1], the IC50 is over 500 nM. For the same molecule, the outcome in series [11] was inactive.

In the case of `Cc1ccc(O)c(-n2c(N)nc3ccccc32)c1`, in the series on Plasmodium falciparum [1], the concentration for half-maximal inhibition (IC50) came to 56 nM.

Consider `Oc1ccccc1-n1c(NCC2CC2)nc2ccccc21`, for which the IC50 with Plasmodium falciparum [1] is over 500 nM.

Consider `Nc1nc2ccccc2n1-c1ccc(F)cc1O`, for which the concentration for half-maximal inhibition (IC50) with Plasmodium falciparum [1] stood at 188 nM.

For `Cc1cccc(O)c1-n1c(N)nc2ccccc21`, in the series on Plasmodium falciparum [1], the half-inhibitory concentration (IC50) was found to be 135 nM.

Consider `CCc1nc(N)nc(N)c1-c1ccc(Cl)cc1` [PYRIMETHAMINE], for which the IC50 in the series with Plasmodium falciparum [12] is 4.7 nM; in the series with Plasmodium falciparum [13] it was over 40000 nM. Besides, in series [14], the Ratio IC50 is over 8000.

For `Nc1ccccc1-n1c(S)nc2ccccc21`, the half-maximal inhibitory concentration (IC50) in the series with Plasmodium falciparum [1] was over 500 nM.

Turning to `Nc1nc2ccccc2n1-c1cccc2cc[nH]c12`, the 50% inhibitory concentration (IC50) in the series with Plasmodium falciparum [1] was over 500 nM.

Consider `Nc1nc2ccccc2n1[C@H]1CCCC[C@@H]1O`, for which the IC50 with Plasmodium falciparum [1] is over 500 nM.

With `Nc1nc2ccccc2n1CCO`, in the series with Plasmodium falciparum [1], the IC50 was over 500 nM.

Consider `Nc1nc2ccccc2n1-c1ccc2ccccc2c1O`, for which the IC50 in the series with Plasmodium falciparum [1] was 38 nM; with Plasmodium falciparum [2] it was 114 nM; in the series on Plasmodium falciparum [3], 105 nM. Moreover, in series [4], the selectivity ratio is over 1000. In addition, the Activity result with HEK293 was “Non-Toxic”.

Consider `Nc1nc2ccccc2n1-c1ccc(O)cc1`, for which the IC50 in the series with Plasmodium falciparum [1] was over 500 nM. Moreover, the result in [11] was inactive.
